Published values gathered from unrelated publications.
ABL1 F317L phosphorylated: Tyrosine-protein kinase ABL1, phosphorylated (ABL1, Homo sapiens, UniProt P00519, F317L)
ABL1: Tyrosine-protein kinase ABL1 (ABL1, Homo sapiens, UniProt P00519)
ABL1 phosphorylated: Tyrosine-protein kinase ABL1, phosphorylated (ABL1, Homo sapiens, UniProt P00519)
ABL1 M351T: Tyrosine-protein kinase ABL1 (ABL1, Homo sapiens, UniProt P00519, M351T)
ABL1 T315I phosphorylated: Tyrosine-protein kinase ABL1, phosphorylated (ABL1, Homo sapiens, UniProt P00519, T315I)
ABL1 E255K: Tyrosine-protein kinase ABL1 (ABL1, Homo sapiens, UniProt P00519, E255K)
ABL1 E255K phosphorylated: Tyrosine-protein kinase ABL1, phosphorylated (ABL1, Homo sapiens, UniProt P00519, E255K)
ABL1 F317L non-phosphorylated: Tyrosine-protein kinase ABL1, non-phosphorylated (ABL1, Homo sapiens, UniProt P00519, F317L)
ABL1 T315I: Tyrosine-protein kinase ABL1 (ABL1, Homo sapiens, UniProt P00519, T315I)
ABL1 Q252H non-phosphorylated: Tyrosine-protein kinase ABL1, non-phosphorylated (ABL1, Homo sapiens, UniProt P00519, Q252H)
ABL1 Q252H phosphorylated: Tyrosine-protein kinase ABL1, phosphorylated (ABL1, Homo sapiens, UniProt P00519, Q252H)

Structure (SMILES) | target | test | conditions | measurement | result
CN([C@@H]1CCc2c(CC(=O)O)c3cc(S(C)(=O)=O)ccc3n2C1)S(=O)(=O)c1ccc(F)cc1 | Tyrosine-protein kinase ABL1, phosphorylated (ABL1, Homo sapiens, UniProt P00519, H396P) | cell-free assay, competition with immobilised ligand | 1 µM | remaining binding | 78%
C=CC(=O)N1CCC(C(=O)NCC(=O)N2CCN(c3nc(-c4cnc(N)nc4C(F)F)nc(N4CCOCC4)n3)CC2)CC1 | ABL1 F317L phosphorylated | binding, competition with immobilised ligand | 1 µM | remaining binding | 100%
O=C1NC(=O)c2cc(Nc3ccc(F)cc3)c(Nc3ccc(F)cc3)cc21 | ABL1 | cell-free assay | 0.5 µM | remaining signal | 95.7%
Nc1ncnc2occ(-c3ccc(NC(=O)Nc4cc(C(F)(F)F)ccc4F)cc3)c12 | ABL1 phosphorylated | cell-free assay, inhibitor | 20 µM | remaining signal | 0.1%
CCCOc1ccc(OC)c(F)c1C(=O)c1ccc(C(=O)N[C@@H]2CNC[C@H]2NC(=O)c2ccc3[nH]ncc3c2)cc1 | ABL1 M351T | enzyme activity, inhibitor | 10 µM | remaining activity | 113%
Cc1ccc(NC(=O)c2ccc(CN3CCN(C)CC3)cc2)cc1Nc1nc(-c2cccnc2)cs1 | ABL1 | cell-free assay | 0.5 µM | remaining signal | 49.8%
CN(c1ccnc(CNc2nc(Nc3ccc4c(c3)CC(=O)N4)ncc2C(F)(F)F)n1)S(C)(=O)=O | Tyrosine-protein kinase ABL1, phosphorylated (ABL1, Homo sapiens, UniProt P00519, M351T) | cell-free assay, competition with immobilised ligand | 1 µM | remaining binding | 62%
c1nc2c(Nc3ccc4c(c3)OCCO4)nc(Nc3ccc4c(c3)OCCO4)nc2[nH]1 | Tyrosine-protein kinase ABL1, non-phosphorylated (ABL1, Homo sapiens, UniProt P00519) | enzyme activity, inhibitor | 10 µM | activity vs control | 2.1%
Cc1c(NC(=O)c2cc(C(N)=O)nc3cc(F)ccc23)c(C(F)(F)F)nn1Cc1ccc(C(C)(C)C)cc1 | ABL1 T315I phosphorylated | cell-free assay, competition with immobilised ligand | 1 µM | remaining binding | 85%
O=C(c1ccc(Nc2ncc(Cl)c(-c3cc4ccccc4s3)n2)cc1)N1CCC(N2CCCC2)CC1 | Tyrosine-protein kinase ABL1, non-phosphorylated (ABL1, Homo sapiens, UniProt P00519, F317I) | binding, competition with immobilised ligand | 1 µM | remaining binding | 74%
N#CCCc1ccc2c(c1)-c1[nH]c3ccc([N+](=O)[O-])cc3c1CC(=O)N2 | ABL1 | cell-free assay | 0.5 µM | remaining signal | 47.8%
CNC(=O)c1cc2c(Oc3ccc(NC(=O)C4(C(=O)Nc5ccc(F)cc5)CC4)cc3)ccnc2cc1OC | Tyrosine-protein kinase ABL1 (ABL1, Homo sapiens, UniProt P00519, H396P) | enzyme activity, inhibitor, radiometric | 1 µM | inhibition | 75%
C[C@@H]1CCN(C(=O)CC#N)C[C@@H]1N(C)c1ncnc2[nH]ccc12 | ABL1 | cell-free assay, inhibitor | 0.5 µM | remaining signal | 101%
COc1cc2ncnc(Nc3ccc(Oc4ccccc4)cc3C)c2cc1OC | ABL1 E255K | enzyme activity, inhibitor | 1 µM | inhibition | 5%
CN(CCCC(F)(F)F)c1nccc(-c2cnn3ncccc23)n1 | ABL1 E255K | binding | 1 µM | remaining binding | 98%
Cc1ccc(NC(=O)c2ccc(C)c(C(F)(F)F)c2)cc1C#Cc1nn(C2CCC(O)CC2)c2ncnc(N)c12 (centres unmarked) | ABL1 | cell-free assay | 10 µM | remaining signal | -3%
Cc1nc(Cc2cccc(C(F)(F)F)c2)sc1-c1ccc(C(N)=O)nc1 | Tyrosine-protein kinase ABL1, phosphorylated (ABL1, Homo sapiens, UniProt P00519, F317I) | binding | 1 µM | remaining binding | 83%
CNC(=O)[C@@H]1CC[C@@H](n2c(-c3ccc4cnccc4c3)nc3ccc(C(=O)NCc4cccc(C(N)=O)c4)cc32)C1 | ABL1 E255K phosphorylated | binding, competition with immobilised ligand | 1 µM | remaining binding | 100%

Structure (SMILES) | target | test | conditions | measurement | result
COc1cc(/C=C/C(=O)CC(=O)/C=C/c2ccc(O)c(OC)c2)ccc1O | ABL1 | enzyme activity, inhibitor | 1 µM | activity vs control | 82%
C[C@@H](c1ccc(-n2cnc3c(N)ncnc32)cc1)N1CCc2nn(C)c(Cc3ccccc3)c2C1=O | ABL1 F317L non-phosphorylated | binding, competition with immobilised ligand | 0.1 µM | remaining binding | 16%
Cc1ccc(C(=O)NCc2ccsc2)cc1C#Cc1cn(C(C)C)c2ncnc(N)c12 | ABL1 T315I | enzyme activity, inhibitor | 1 µM | activity vs control | 6%
O=C(NCC1CCOCC1)c1n[nH]cc1NC(=O)c1c(F)cccc1F | ABL1 Q252H non-phosphorylated | binding, competition with immobilised ligand | 1 µM | remaining binding | 82%
Nc1cnc(N2CCc3cc(S(=O)(=O)Nc4c(F)cc(Cl)cc4F)cc(N4CCCC4=O)c32)nc1 | ABL1 F317L phosphorylated | cell-free assay, competition with immobilised ligand | 1 µM | remaining binding | 78%
O=C(NCCCN1CCOCC1)c1ccc(Nc2ncc(Cl)c(-c3ccc(Cl)s3)n2)cc1 | ABL1 Q252H phosphorylated | binding, competition with immobilised ligand | 1 µM | remaining binding | 29%
CCOC(=O)c1cc2cc(-c3cc(C(=O)NCc4ccc(C(=O)O)cc4)nn3C)ccc2[nH]1 | ABL1 T315I phosphorylated | cell-free assay, competition with immobilised ligand | 0.1 µM | remaining binding | 92%
O=C(c1ccc(Nc2nccc(-c3cc4ccccc4s3)n2)cc1)N1CCC(N2CCCC2)CC1 | ABL1 Q252H non-phosphorylated | binding, competition with immobilised ligand | 1 µM | remaining binding | 9.8%
N[C@@H]1CCN(c2nccc(-c3cnn4ncccc34)n2)C1 | ABL1 phosphorylated | binding | 1 µM | remaining binding | 95%
O=C(NCCCN1CCOCC1)c1ccc(Nc2nccc(-c3cc4ccccc4s3)n2)cc1 | Tyrosine-protein kinase ABL1, phosphorylated (ABL1, Homo sapiens, UniProt P00519, Y253F) | binding, competition with immobilised ligand | 1 µM | remaining binding | 44%
Cc1cc(NC(=O)c2cccc3cc(-c4cccc5[nH]nc(N)c45)ccc23)ccc1F | Tyrosine-protein kinase ABL1 (ABL1, Homo sapiens, UniProt P00519, Y253F) | enzyme activity, inhibitor | 0.1 µM | activity vs control | 91%
Cc1cnc(NC2CCOCC2)nc1-n1cnc(C(=O)NC(CN)c2cc(F)cc(Cl)c2)c1 (centres unmarked) | ABL1 T315I | enzyme activity, inhibitor, radiometric | 1 µM | remaining activity | 115%
COc1cc(-c2cc(-c3ccc(N4CCNCC4)cc3)cnc2N)cc(OC)c1OC | ABL1 M351T | enzyme activity, inhibitor | 0.1 µM | inhibition | 86%
CN(C)C(=O)Cn1cc(-c2nc(C3(c4ccc(-c5cnc(N)nc5)cc4)CC3)no2)cn1 | ABL1 F317L non-phosphorylated | cell-free assay, competition with immobilised ligand | 1 µM | remaining binding | 55%
Nc1ncc2c(n1)-c1c([nH]c3ccc(C#CC4CC4)cc13)CCCC2 | ABL1 E255K phosphorylated | binding, competition with immobilised ligand | 1 µM | remaining binding | 100%
Cc1nccc(COC(=O)N2C[C@@H]3[C@@H](CNC(=O)c4ccc5[nH]nnc5c4)[C@@H]3C2)n1 | ABL1 Q252H phosphorylated | cell-free assay, competition with immobilised ligand | 1 µM | remaining binding | 93%
COc1cc2ncnc(Nc3ccc(Oc4ccccc4)c(C)c3C)c2cc1OC | ABL1 T315I | enzyme activity, inhibitor | 1 µM | inhibition | 8%
